Measurements taken from PMC8962836 (Journal of Alzheimer's disease : JAD, 2016).
pIC50: −log10 of the molar value. Values joined by “and” are separate entries in the source; they are usually repeats but may differ in a detail not shown here. Equal values may be shown once. “Also recorded” adds a separate entry of the source.

How the values were obtained:
[1] = system: 3xTgAD mouse model; settings: cited from earlier work
[2] = system: Aβ levels; settings: cited from earlier work
[3] = system: WT mice; settings: mouse, in vivo, ip
[4] = system: calpain 1; settings: read-out: IC50 calpain 1; cited from earlier work
[5] = system: AβPP/PS1 mice; assay: Contextual fear conditioning; type: in vivo, mouse
Outline: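 AβPP/PS1 and WT littermates got daily vehicle or test compound (Tween-80/DMSO, then vehicle-diluted). Training: one mouse per room, 2 min in the conditioning chamber, 0.50 mA foot shock for 2 s in the last 2 s, then 30 s more before returning to the home cage. Contextual freezing was scored. Investigators were blind to treatment and genotype; n = 8–18 per group; mean ± SEM, one-way ANOVA.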

[6] = system: calpain (calpain-generated spectrin fragment around 145 kDa); assay: Spectrin western blotting of hippocampal homogenates after in vivo treatment; parameters: species or system mouse
Outline: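 Hippocampi were taken from mice given test compound or vehicle. Tissue was homogenized in 62.5 mM Tris-HCl pH 6.8, 3% LDS, 1 mM DTT, held 10 min at 4°C, sonicated and centrifuged (20,000 rpm, 5 min). Extracts (15 μg/lane; vehicle also 20 μg) ran on 3–8% Tris-Acetate gels. Blots were probed with spectrin and β-III-tubulin antibodies (1:1,000) for the ~145 kDa calpain fragment.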

[7] = Pharmacokinetic assessment in plasma; type: in vivo, ICR mice
Outline: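 Male ICR mice (54 total; 3 groups of 18) were dosed i.p. with test compound in Tween-80 + DMSO diluted with vehicle. Plasma was separated by centrifugation (11,000 rpm, 5 min), stored at –80°C, and 25 μl was processed for LC/MS/MS. Calibration standards were spiked into heparinized blank mouse plasma at 3.00–10,000 ng/ml.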

[8] = system: mice; settings: mouse, in vivo
[9] = system: AβPP/PS1 mice; assay: 2-day radial-arm water maze; type: in vivo, mouse
Outline: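 2-day RAWM in AβPP/PS1 and WT littermates given vehicle or test compound daily. Compounds were dissolved in Tween-80 + DMSO, then diluted with vehicle. Mice were trained […] to find a goal-arm platform, alternating visible and hidden platform. Investigators were blind to treatment and genotype. Data are mean ± SEM, analysed by two-way repeated-measures ANOVA.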

[10] = system: Aβ42-induced LTP impairment in hippocampal slices; type: cell-based, mouse; settings: compound 650 nM co-administered with Aβ42 (200 nM, 20 min)
Outline: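 Mouse transverse hippocampal slices (400 μm) were kept in an interface chamber at 29°C. Aβ42 oligomers were formed overnight at 4°C in ACSF, then diluted in vehicle. Test compound (Tween-80/DMSO stock diluted in vehicle) was perfused with Aβ42 for 20 min before tetanization, and responses were recorded for 120 min. Data are % of control or (co-treatment/Aβ42 alone)×100; mean ± SEM, repeated-measures two-way ANOVA.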

[11] = daily treatment from age 2 months until 7 months

Structure (SMILES): CCN(CC)Cc1ccc(/C=C/c2ccccc2C(=O)NC(Cc2ccccc2)C(=O)C(N)=O)cc1 (centres unmarked) [A-705253]
- Activity in 3xTgAD mouse model [1]: rescuing memory defects, and reducing levels of BACE enzyme, Aβ deposits, and overall neuroinflammation

Structure (SMILES): CC(C)C[C@H](NC(=O)[C@H]1O[C@@H]1C(=O)O)C(=O)NCCCCN=C(N)N [E64]
- Effect on Aβ levels [2]: do not have any effect on Aβ levels

Structure (SMILES): O=C(NCc1cn(-c2ccc(F)cc2)nn1)[C@H](Cc1cscn1)NC(=O)[C@H]1O[C@@H]1C(=O)O [NYC488]
- Maximum tolerated dose (MTD) [3]: 200 mg/kg
- pIC50 [4]: > 7.00
- Contextual fear memory defect in AβPP/PS1 mice ([5]; daily treatment from age 2 months until 3 months, 7.57/7.86/7.83 mg/kg): ameliorated the defect in contextual fear memory
- Contextual fear memory defect in AβPP/PS1 mice [5, 11]: ameliorated the defect in contextual fear memory
- Prevention of calpain-generated spectrin fragments in hippocampus ([6]; i.p. treatment for 12 days, same doses as PK): dramatically reduced the amount of fragments
- Ability to cross the blood-brain barrier and inhibit calpain in the brain ([6]; inferred from spectrin fragment decrease after systemic administration): cross the blood-brain barrier (BBB) and inhibit calpain in the brain
- Absolute bioavailability ([7]; i.p., equimolar dose (7.57/7.86/7.83 mg/kg)): 41.3%
- Half-life ([7]; plasma, i.p., equimolar dose (7.57/7.86/7.83 mg/kg)): 0.6 h and ~ 0.6 h
- Absorption ([7]; upon i.p. injection): rapidly absorbed
- Clinical signs of toxicity after acute single dose at MTD [8]: No clinical signs of toxicity
- RAWM performance of WT littermates ([9]; WT littermates, treatment 2 to 3 months of age): did not affect the WT littermate performance
- Spatial memory defect (2-day RAWM) in AβPP/PS1 mice ([9]; daily treatment from age 2 months until 3 months): ameliorated the defect in spatial memory; also recorded: ameliorated the deficit in RAWM performance
- Spatial memory defect (2-day RAWM) in AβPP/PS1 mice [9, 11]: ameliorated the defect in spatial memory
- Rescue of Aβ42-induced LTP impairment (phenotypic screening) [10]: robust results; also recorded: surpassed E64 benchmark in the LTP rescue assay

Structure (SMILES): CC(C)C[C@H](NS(=O)(=O)c1ccccc1)C(=O)N[C@@H](C(C)C)[C@@H](O)c1c(-c2ccccc2)c1=O [BDA-410]
- Effect on Aβ levels [2]: do not have any effect on Aβ levels
